From the array DNA melting data of Ke et al. (doi:10.1101/2024.01.08.574731)

Columns and labels:
[1] = melting temperature; fluorescence melt of hairpins on a sequencing array, two-state fit, raised by 9.35 °C to match UV melts; settings: sodium 0.088 M
Method in brief: (§1)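 Cy3 fluorescence of library hairpins on a sequenced MiSeq flow cell, with annealed Cy3 and quencher oligos, was imaged in 50 mM Na-HEPES pH 8.0, 25 mM NaCl in 2.5 °C steps up to 60 °C. Signals were normalised to pre-quench Cy3 and to control variants. Melting temperature and folding enthalpy came from bootstrapped two-state fits, inverse-variance combined over four replicates. Fitted temperatures were raised by 9.35 °C to match UV melts.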

[2] = folding enthalpy; higher = less favourable; fluorescence melt of hairpins on a sequencing array, two-state fit; settings: sodium 0.088 M
Method in brief: as §1

GATCGAACAGTCGATC ((((((....))))))
Tm [1]: 47.7 °C
folding enthalpy [2]: -131 kJ/mol

GATCTGGCGACAGATC ((((((....))))))
Tm [1]: 55.8 °C
folding enthalpy [2]: -185 kJ/mol

GATCCCTGTCGGGATC ((((((....))))))
Tm [1]: 60 °C
folding enthalpy [2]: -146 kJ/mol

GATCAAGGCCTTGATC ((((((....))))))
Tm [1]: 55 °C
folding enthalpy [2]: -216 kJ/mol

GCTTAACGAAAGTTGAGC (((.(((....))).)))
Tm [1]: 52.4 °C
folding enthalpy [2]: -163 kJ/mol

GTAAGGACGAAAGTCTAC (((..(((....))))))
Tm [1]: 30.2 °C
folding enthalpy [2]: -36.7 kJ/mol

GCTGAGCGAAAGCAGAGC (((..((....))..)))
Tm [1]: 45.9 °C
folding enthalpy [2]: -71.2 kJ/mol

GAACGGCGAAAGCCATTC (((.(((....))).)))
Tm [1]: 44.2 °C
folding enthalpy [2]: -70.1 kJ/mol

GCCTTGGGAAACCGAGGC ((((.((....)).))))
Tm [1]: 56.6 °C
folding enthalpy [2]: -167 kJ/mol

GTGATTCGAAAGAAGCAC (((.(((....))).)))
Tm [1]: 56.5 °C
folding enthalpy [2]: -184 kJ/mol

ACGGTGAAAACCGT (((((....)))))
Tm [1]: 55 °C
folding enthalpy [2]: -95.9 kJ/mol

GATCTGACAACAGATC ((((((....))))))
Tm [1]: 46.5 °C
folding enthalpy [2]: -153 kJ/mol

GTGCCCGAAAGGGAGCAC ((((((....)))..)))
Tm [1]: 55.6 °C
folding enthalpy [2]: -105 kJ/mol

GAAATCACGAAAGTGTTC (((..(((....))))))
Tm [1]: 20.8 °C
folding enthalpy [2]: -37.7 kJ/mol

GATCGAAGAATCGATC ((((((....))))))
Tm [1]: 47.1 °C
folding enthalpy [2]: -119 kJ/mol

GCTTTAGGAAACCAAAGC (((((.(....).)))))
Tm [1]: 35.4 °C
folding enthalpy [2]: -118 kJ/mol

GCATTACGAAAGTACTGC (((.(((....))).)))
Tm [1]: 46.4 °C
folding enthalpy [2]: -153 kJ/mol

GTCGGAGGAAACTCTGGC (.(.(((....))).).)
Tm [1]: 37.2 °C
folding enthalpy [2]: -118 kJ/mol

GAGTGAACGAAAGTTCTC (((..(((....))))))
Tm [1]: 29.9 °C
folding enthalpy [2]: -47.1 kJ/mol

GTCGGGCGAAAGCCAGAC (((.(((....))).)))
Tm [1]: 65.2 °C
folding enthalpy [2]: -125 kJ/mol

GTCAGGGAAACCTGAC ((((((....))))))
Tm [1]: 61.6 °C
folding enthalpy [2]: -136 kJ/mol

GCTGCGCGAAAGCGAAGC (((.(((....))).)))
Tm [1]: 69.1 °C
folding enthalpy [2]: -124 kJ/mol

GTACGGGGAAACTCGTGC (.(((.(....).))).)
Tm [1]: 39.6 °C
folding enthalpy [2]: -115 kJ/mol

GATCGTCACGACGATC ((((((....))))))
Tm [1]: 57.8 °C
folding enthalpy [2]: -180 kJ/mol

GGTCCACGAAAGTGAACC (((.(((....))).)))
Tm [1]: 51.3 °C
folding enthalpy [2]: -145 kJ/mol

GGTTGTCGAAAGACGACC (((.(((....))).)))
Tm [1]: 58.8 °C
folding enthalpy [2]: -167 kJ/mol

GCAGGCGAAAGCCGTTGC ((((((....)))..)))
Tm [1]: 53.7 °C
folding enthalpy [2]: -52.6 kJ/mol

GGAGCCACGAAAGTGTCC (((..(((....))))))
Tm [1]: 28.5 °C
folding enthalpy [2]: -37.2 kJ/mol

GGAAAACGAAAGTTCTCC (((.(((....))).)))
Tm [1]: 35.7 °C
folding enthalpy [2]: -104 kJ/mol

GCGGGTGGAAACACCTGC ((.((((....)))).))
Tm [1]: 59.1 °C
folding enthalpy [2]: -157 kJ/mol

GATCTTGGTGAAGATC ((((((....))))))
Tm [1]: 45.4 °C
folding enthalpy [2]: -114 kJ/mol

GGCGTTCGAAAGAATGCC (((.(((....))).)))
Tm [1]: 62.8 °C
folding enthalpy [2]: -236 kJ/mol

GGTTTCGAAAGAAGCACC ((((((....)))..)))
Tm [1]: 28.6 °C
folding enthalpy [2]: -69 kJ/mol

GTGTCTCGAAAGAGTCAC (((.(((....))).)))
Tm [1]: 49.4 °C
folding enthalpy [2]: -164 kJ/mol

GATCGAATTTCGATC ((((((...))))))
Tm [1]: 51.5 °C
folding enthalpy [2]: -193 kJ/mol

GCACCCGAAAGGGGTTGC ((((((....)))..)))
Tm [1]: 52.3 °C
folding enthalpy [2]: -64.5 kJ/mol

GTTACTGGAAACAGTGAC ((.((((....)))).))
Tm [1]: 44.9 °C
folding enthalpy [2]: -115 kJ/mol

GACACTGGAAACAGTATC ((.((((....)))).))
Tm [1]: 30.4 °C
folding enthalpy [2]: -73.7 kJ/mol

GGTTGGGGAAACCCAGCC ((.((((....)))).))
Tm [1]: 53.7 °C
folding enthalpy [2]: -180 kJ/mol

GTGATTACGAAAGTACAC (((..(((....))))))
Tm [1]: 27.8 °C
folding enthalpy [2]: -42.1 kJ/mol

CGTACGGAAACGTTCACG ((((((....)))..)))
Tm [1]: 39 °C
folding enthalpy [2]: -77.7 kJ/mol

GATAGCGAAAGCTGGATC ((((((....)))..)))
Tm [1]: 29.6 °C
folding enthalpy [2]: -53.9 kJ/mol

GGATCAGGAAACCGATCC (((((.(....).)))))
Tm [1]: 46.4 °C
folding enthalpy [2]: -163 kJ/mol

GATCGTGAGAACGATC ((((((....))))))
Tm [1]: 59.3 °C
folding enthalpy [2]: -132 kJ/mol

CAAACGAAAGTTTG (((((....)))))
Tm [1]: 53 °C
folding enthalpy [2]: -96.1 kJ/mol

GATCAGTGAACTGATC ((((((....))))))
Tm [1]: 52.6 °C
folding enthalpy [2]: -152 kJ/mol

GTTGTGGGAAACCACAGC (.(((((....))))).)
Tm [1]: 49.7 °C
folding enthalpy [2]: -83.7 kJ/mol

GATTGGGGAAACCTAATC ((((.((....)).))))
Tm [1]: 37.5 °C
folding enthalpy [2]: -123 kJ/mol

GAGTGCGAAAGCAGTCTC ((((((....)))..)))
Tm [1]: 58.1 °C
folding enthalpy [2]: -99.3 kJ/mol

CGCACGGAAACGTGGCG ((((((....))).)))
Tm [1]: 54.2 °C
folding enthalpy [2]: -109 kJ/mol

GCTTGCGAAAGCAATAGC ((((((....)))..)))
Tm [1]: 47.1 °C
folding enthalpy [2]: -64.2 kJ/mol

GTGACCGAAAGGTAACAC ((((((....)))..)))
Tm [1]: 47.1 °C
folding enthalpy [2]: -70.6 kJ/mol

GAGCCCCGAAAGGGTCTC (((.(((....))).)))
Tm [1]: 57.1 °C
folding enthalpy [2]: -137 kJ/mol

GTTGGTGGAAACACCGAC ((.((((....)))).))
Tm [1]: 53.4 °C
folding enthalpy [2]: -163 kJ/mol

GCAGCCCCGAAAGGGTGC (((..(((....))))))
Tm [1]: 53.4 °C
folding enthalpy [2]: -69 kJ/mol

GTTACAGAAATGTAAC ((((((....))))))
Tm [1]: 46.1 °C
folding enthalpy [2]: -140 kJ/mol

GACGTGGAAACACGTC ((((((....))))))
Tm [1]: 67.6 °C
folding enthalpy [2]: -140 kJ/mol

GCATCGCGAAAGCCATGC ((((.((....)).))))
Tm [1]: 56.3 °C
folding enthalpy [2]: -149 kJ/mol

GATCCAAGGCTGGATC ((((((....))))))
Tm [1]: 48.9 °C
folding enthalpy [2]: -148 kJ/mol

GCGTGTACGAAAGTACGC (((..(((....))))))
Tm [1]: 53.1 °C
folding enthalpy [2]: -62.9 kJ/mol

GATCAGTCTTCTGATC ((((((....))))))
Tm [1]: 51.2 °C
folding enthalpy [2]: -158 kJ/mol

GTCATGGGAAACCGTGAC ((((.((....)).))))
Tm [1]: 52.9 °C
folding enthalpy [2]: -177 kJ/mol

CTCTCGAAAGAGAG (((((....)))))
Tm [1]: 53.3 °C
folding enthalpy [2]: -89.9 kJ/mol

GTAGGTCGAAAGACGTAC (((.(((....))).)))
Tm [1]: 51.7 °C
folding enthalpy [2]: -152 kJ/mol

GATCTACCGATAGATC ((((((....))))))
Tm [1]: 37.8 °C
folding enthalpy [2]: -149 kJ/mol

GGAGACGAAAGTCCTTCC ((((((....)))..)))
Tm [1]: 42.6 °C
folding enthalpy [2]: -88.1 kJ/mol

GAATCCCGAAAGGGCTTC (((.(((....))).)))
Tm [1]: 41.9 °C
folding enthalpy [2]: -79.7 kJ/mol

CGCGGAATAGTCCGCG ((((((....))))))
Tm [1]: 68.5 °C
folding enthalpy [2]: -107 kJ/mol

GAGAGGAAACTCTC (((((....)))))
Tm [1]: 44.6 °C
folding enthalpy [2]: -98.1 kJ/mol

GTGGTCGAAAGACGTCAC ((((((....)))..)))
Tm [1]: 36.2 °C
folding enthalpy [2]: -56.4 kJ/mol

GATCCGGCTACGGATC ((((((....))))))
Tm [1]: 67.8 °C
folding enthalpy [2]: -168 kJ/mol

GCAGCTGGAAACAGCTAC (.(((((....))))).)
Tm [1]: 42.1 °C
folding enthalpy [2]: -58.7 kJ/mol

GCATGGCGAAAGCTTTGC (((..((....))..)))
Tm [1]: 46.7 °C
folding enthalpy [2]: -89.4 kJ/mol

GAGACCGAAAGGTTCCTC ((((((....)))..)))
Tm [1]: 32 °C
folding enthalpy [2]: -51.9 kJ/mol

GCTCGTGGAAACATGAGC ((((.((....)).))))
Tm [1]: 54.5 °C
folding enthalpy [2]: -155 kJ/mol

GCGTACTCACGC ((((....))))
Tm [1]: 52.3 °C
folding enthalpy [2]: -81.5 kJ/mol

CATACGAAAGTATG (((((....)))))
Tm [1]: 50.4 °C
folding enthalpy [2]: -105 kJ/mol

GATCCCCCGCGGGATC ((((((....))))))
Tm [1]: 57.2 °C
folding enthalpy [2]: -143 kJ/mol

GGTCACGAAAGTGAAACC ((((((....)))..)))
Tm [1]: 41.4 °C
folding enthalpy [2]: -74.9 kJ/mol

GACACCGAAAGGTGCGTC ((((((....)))..)))
Tm [1]: 45.7 °C
folding enthalpy [2]: -42.6 kJ/mol

GTGCCCCGAAAGGGTCAC (((.(((....))).)))
Tm [1]: 57.7 °C
folding enthalpy [2]: -145 kJ/mol

GATCCGACGTCGGATC ((((((....))))))
Tm [1]: 59.9 °C
folding enthalpy [2]: -218 kJ/mol

GTTAGAGCGAAAGCTAAC (((..(((....))))))
Tm [1]: 33.1 °C
folding enthalpy [2]: -61.2 kJ/mol

GCAACGGGAAACCGTCAC (..((((....))))..)
Tm [1]: 27.1 °C
folding enthalpy [2]: -46.7 kJ/mol

GGGAGGGGAAACTCTCCC (((((.(....).)))))
Tm [1]: 52 °C
folding enthalpy [2]: -131 kJ/mol

GAAACAGGAAACTGTTTC (((((((....)))))))
Tm [1]: 55.5 °C
folding enthalpy [2]: -175 kJ/mol

GCGGCCTTCCGC ((((....))))
Tm [1]: 57.9 °C
folding enthalpy [2]: -83.3 kJ/mol

GCAAAGGGAAACTTTTGC (((((.(....).)))))
Tm [1]: 41 °C
folding enthalpy [2]: -112 kJ/mol

CGACAGAAATGTCG (((((....)))))
Tm [1]: 52.9 °C
folding enthalpy [2]: -109 kJ/mol

GGGATGGGAAACCGTCTC (.((.((....)).)).)
Tm [1]: 36.6 °C
folding enthalpy [2]: -109 kJ/mol

GGTGTGTCGAAAGACACC (((..(((....))))))
Tm [1]: 47.8 °C
folding enthalpy [2]: -42.8 kJ/mol

GATCGACCTATCGATC ((((((....))))))
Tm [1]: 51 °C
folding enthalpy [2]: -163 kJ/mol

GATCGGGCACCCGATC ((((((....))))))
Tm [1]: 64.6 °C
folding enthalpy [2]: -167 kJ/mol
